Experiments:
[1] = tested on: Hepatitis B virus; test: Antiviral activity against Hepatitis B virus infected in human HepG2(2.2.15) cells assessed as inhibition of viral e antigen secretion by ELISA; assay type: functional, organism-based
How it was run: (§1)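 HepG 2.2.15 cells in RPMI-1640 with 10% fetal calf serum at 37 °C, 5% CO2. Compounds dissolved in DMSO, culture DMSO below 2.5 μL/mL. Secreted HBeAg and HBsAg measured by ELISA. IC50 values are means of at least two experiments.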

[2] = tested on: Hepatitis B virus; test: Antiviral activity against Hepatitis B virus infected in human HepG2(2.2.15) cells assessed as inhibition of viral surface antigen secretion by ELISA; assay type: functional, organism-based; how it was run: as §1
[3] = Selectivity index, ratio of CC50 for human HepG2(2.2.15) cells to IC50 for Hepatitis B virus infected in human HepG2(2.2.15) cells assessed as inhibition of viral surface antigen secretion; assay type: functional
How it was run: (§2)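 SI calculated as CC50 (MTT, HepG 2.2.15) divided by IC50 for the named read-out (HBV DNA by real-time PCR, or HBeAg or HBsAg secretion by ELISA), in the same cell line.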

[4] = tested on: Hepatitis B virus; test: Antiviral activity against Hepatitis B virus infected in human HepG2(2.2.15) cells assessed as inhibition of viral DNA replication by PCR analysis; assay type: functional, organism-based
How it was run: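 HepG 2.2.15 cells grown in RPMI-1640 with 10% fetal calf serum, […] and penicillin/streptomycin at 37 °C, 5% CO2. Compounds added in DMSO, kept below 2.5 μL/mL. HBV DNA quantified by SYBR Green real-time PCR with HBV-specific primers spanning 541–591 bp. IC50 values are means of at least two experiments.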

[5] = Cytotoxicity against human HepG2(2.2.15) cells by modified-MTT assay; assay type: cell-based
How it was run: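 HepG 2.2.15 cells in RPMI-1640 with 10% fetal calf serum at 37 °C, 5% CO2. Compounds in DMSO, final DMSO below 2.5 μL/mL. Viability read by modified MTT method. CC50 is the mean of at least two experiments.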

[6] = Selectivity index, ratio of CC50 for human HepG2(2.2.15) cells to IC50 for Hepatitis B virus infected in human HepG2(2.2.15) cells assessed as inhibition of viral DNA replication; assay type: functional; how it was run: as §2
[7] = Selectivity index, ratio of CC50 for human HepG2(2.2.15) cells to IC50 for Hepatitis B virus infected in human HepG2(2.2.15) cells assessed as inhibition of viral e antigen secretion; assay type: functional; how it was run: as §2
[8] = tested on: Mus musculus; test: Acute toxicity in Kunming mouse assessed as change in body weight at 250 mg/kg, po administered as single dose measured on day 7 (Rvb =26.3 g); assay type: organism-based; design: dose 250 mg/kg, route oral; settings: in vivo
[9] = tested on: Mus musculus; test: Acute toxicity in Kunming mouse assessed as mortality at 50 mg/kg, po administered as single dose measured up to 14 days; assay type: organism-based; design: dose 50 mg/kg, route oral; settings: in vivo, 336 h
[10] = tested on: Mus musculus; test: Acute toxicity in Kunming mouse assessed as abnormality at 50 to 1250 mg/kg, po administered as single dose measured up to 14 days; assay type: organism-based; design: dose 50-1250 mg/kg, route oral; settings: in vivo, 336 h
[11] = tested on: Mus musculus; test: Acute toxicity in Kunming mouse assessed as change in body weight at 50 mg/kg, po administered as single dose measured on day 14 (Rvb =28.5 g); assay type: organism-based; design: dose 50 mg/kg, route oral; settings: in vivo
[12] = tested on: Nucleic Acid; test: Increase of enhancer 1 transcriptional activity in HBV infected in human HepG2(2.2.15) cells transfected with pGL3 at 10 uM after 3 days by luciferase reporter gene assay relative to mock-treated control; assay type: cell-based; settings: Hepatitis B virus
How it was run: (§3)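 HepG 2 cells transiently transfected by Lipofectamine 2000 with HBV promoter/enhancer firefly luciferase reporters in pGL3, with phRL-CMV Renilla luciferase as internal control. Cells split 24 h after transfection and cultured 3 days, then treated at 10 μM for 3 days. Dual-luciferase read-out in triplicate. Fold activity = treated/mock-treated activity.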

[13] = tested on: Nucleic Acid; test: Inhibition of X promoter transcriptional activity in HBV infected in human HepG2(2.2.15) cells transfected with pGL3 at 10 uM after 3 days by luciferase reporter gene assay relative to mock-treated control; assay type: cell-based; settings: Hepatitis B virus; how it was run: as §3
[14] = tested on: Mus musculus; test: Acute toxicity in Kunming mouse assessed as change in body weight at 250 mg/kg, po administered as single dose measured on day 14 (Rvb =28.5 g); assay type: organism-based; design: dose 250 mg/kg, route oral; settings: in vivo
[15] = tested on: Mus musculus; test: Acute toxicity in Kunming mouse assessed as change in body weight at 1250 mg/kg, po administered as single dose measured on day 14 (Rvb =28.5 g); assay type: organism-based; design: dose 1250 mg/kg, route oral; settings: in vivo
[16] = tested on: Mus musculus; test: Acute toxicity in Kunming mouse assessed as mortality at 250 mg/kg, po administered as single dose measured up to 14 days; assay type: organism-based; design: dose 250 mg/kg, route oral; settings: in vivo, 336 h
[17] = tested on: Mus musculus; test: Acute toxicity in Kunming mouse assessed as change in body weight at 1250 mg/kg, po administered as single dose measured on day 7 (Rvb =26.3 g); assay type: organism-based; design: dose 1250 mg/kg, route oral; settings: in vivo
[18] = tested on: Mus musculus; test: Acute toxicity in po dosed Kunming mouse; assay type: organism-based; settings: in vivo
[19] = Cytotoxicity against human HepG2(2.2.15) cells assessed as cell viability at 10 uM after 48 hrs by MTT assay; assay type: cell-based; settings: hepg2 2.2.15, 48 h
How it was run: (§4)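 Cell viability measured by MTT under the 10 μM luciferase reporter treatment conditions, at 48 h and 72 h.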

[20] = tested on: Mus musculus; test: Acute toxicity in Kunming mouse assessed as change in body weight at 50 mg/kg, po administered as single dose measured on day 7 (Rvb =26.3 g); assay type: organism-based; design: dose 50 mg/kg, route oral; settings: in vivo
[21] = tested on: Mus musculus; test: Acute toxicity in Kunming mouse assessed as mortality at 1250 mg/kg, po administered as single dose measured up to 14 days; assay type: organism-based; design: dose 1250 mg/kg, route oral; settings: in vivo, 336 h
[22] = Cytotoxicity against human HepG2(2.2.15) cells assessed as cell viability at 10 uM after 72 hrs by MTT assay; assay type: cell-based; settings: hepg2 2.2.15, 72 h; how it was run: as §4

Structure (SMILES) | IC50 [1] [µM] | IC50 [2] [µM] | Ratio CC50/IC50 [3] | IC50 [4] [µM] | CC50 [5] [µM] | Ratio CC50/IC50 [6] | Ratio CC50/IC50 [7] | also measured
CC(=O)[C@]1(O)CC[C@@]2(O)[C@]1(C)[C@H](OC(=O)/C=C(\C)C(C)C)C[C@@H]1[C@@]3(C)CC[C@H](OC(=O)/C=C/c4ccccc4Cl)CC3=CC[C@]12O | 550 | 28.4 | >40.4 | 22.9 | > 1150 | >50.1 | >2.1 | 
CC(=O)[C@]1(O)CC[C@@]2(O)[C@]1(C)[C@H](OC(=O)/C=C(\C)C(C)C)C[C@@H]1[C@@]3(C)CC[C@H](OC(=O)/C=C/c4ccc(F)c(F)c4)CC3=CC[C@]12O | 69.2 | 15.6 | >82.7 | 4.66 | > 1290 | >277 | >18.7 | 
CC(=O)[C@]1(O)CC[C@@]2(O)[C@]1(C)[C@H](OC(=O)/C=C(\C)C(C)C)C[C@@H]1[C@@]3(C)CC[C@H](OC(=O)/C=C/c4ccccc4F)CC3=CC[C@]12O | 21.6 | 72 | 7.3 | 7.68 | 523 | 68.1 | 24.2 | 
CC(=O)[C@]1(O)CC[C@@]2(O)[C@]1(C)[C@H](OC(=O)/C=C(\C)C(C)C)C[C@@H]1[C@@]3(C)CC[C@H](OC(=O)/C=C/c4cccc(Br)c4)CC3=CC[C@]12O | 12.5 | 14.4 | 29.9 | 4.42 | 429 | 97 | 34.4 | 
CC(=O)[C@]1(O)CC[C@@]2(O)[C@]1(C)[C@H](OC(=O)/C=C(\C)C(C)C)C[C@@H]1[C@@]3(C)CC[C@H](OC(=O)/C=C/c4cc(F)cc(F)c4)CC3=CC[C@]12O | 90.7 | 20.3 | >66 | 18.6 | > 1340 | >72 | >14.8 | 
CC(=O)[C@]1(O)CC[C@@]2(O)[C@]1(C)[C@H](OC(=O)/C=C(\C)C(C)C)C[C@@H]1[C@@]3(C)CC[C@H](OC(=O)/C=C/c4ccc(F)c(F)c4F)CC3=CC[C@]12O | 14 | < 5.58 | >71.1 | 2.83 | 397 | 140.2 | 28.3 | 
COc1cc(/C=C/C(=O)O[C@H]2CC[C@@]3(C)C(=CC[C@]4(O)[C@@H]3C[C@@H](OC(=O)/C=C(\C)C(C)C)[C@@]3(C)[C@]4(O)CC[C@@]3(O)C(C)=O)C2)cc(OC)c1OC | 5.52 | 5.52 | >330 | 2.44 | > 1820 | >746.6 | >330 | Activity [8]: 27.3%; Activity [9]: Non-toxic; Activity [10]: Non-toxic; Activity [11]: 28.9%; fold change (FC) [12]: 9.4; fold change (FC) [13]: 5.6; Activity [14]: 29.8%; Activity [15]: 28.8%; Activity [16]: Non-toxic; Activity [17]: 26.5%; LD50 [18]: 1250 mg/kg; Activity [19]: 97.4%; Activity [20]: 26.7%; Activity [21]: Non-toxic; Activity [22]: 85.6%
CC(=O)[C@]1(O)CC[C@@]2(O)[C@]1(C)[C@H](OC(=O)/C=C(\C)C(C)C)C[C@@H]1[C@@]3(C)CC[C@H](OC(=O)/C=C/c4ccccc4[N+](=O)[O-])CC3=CC[C@]12O | 52.7 | 37 | >41.9 | 21.7 | > 1550 | >71.4 | >29.4 | 
CC(=O)[C@]1(O)CC[C@@]2(O)[C@]1(C)[C@H](OC(=O)/C=C(\C)C(C)C)C[C@@H]1[C@@]3(C)CC[C@H](OC(=O)/C=C/c4ccc(Br)cc4)CC3=CC[C@]12O | 485 | 36.4 | >35.5 | 16 | > 1290 | >80.6 | >2.7 | 
COc1ccc(/C=C/C(=O)O[C@H]2CC[C@@]3(C)C(=CC[C@]4(O)[C@@H]3C[C@@H](OC(=O)/C=C(\C)C(C)C)[C@@]3(C)[C@]4(O)CC[C@@]3(O)C(C)=O)C2)c(OC)c1OC | 28 | 12.4 | >125 | 21.1 | > 1550 | >73.5 | >55.3 | 
